Measurements reported in ChEMBL document CHEMBL1949638, “4'-bromo-5,6,7-trimethoxyflavone represses lipopolysaccharide-induced iNOS and COX-2 expressions by suppressing the NF-κB signaling pathway in RAW 264.7 macrophages” (Bioorg Med Chem Lett, 2012).
Active and inactive are the calls of the source. The calls are words filed in the database; no cut-off is given here.

Key:
RAW264.7 [1] = test: Antiinflammatory activity against mouse RAW264.7 cells assessed as inhibition of LPS-induced PGE2 production at 25 uM by EIA; type: functional
RAW264.7 [2] = test: Antiinflammatory activity against mouse RAW264.7 cells assessed as inhibition of LPS-induced NO production at 25 uM preincubated for 1 hr before LPS challenge measured after 24 hrs by Griess method; type: functional
In short: (§1)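 Pretreatment with test agent for 1 h, then LPS 1 μg/ml for 24 h; nitrite in culture medium measured by Griess assay. IC50 derived; means ± SDs of three independent experiments. L-NIL 10 μM served as reference NO inhibitor.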

RAW264.7 [3] = test: Cytotoxicity against mouse RAW264.7 cells; type: cell-based
RAW264.7 [4] = test: Cytotoxicity against mouse RAW264.7 cells assessed as effect on cell viability up to 50 uM after 24 hrs; type: cell-based; conditions: raw264.7, 24 h
In short: (§2)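 RAW 264.7 viability checked after 24 h exposure to compounds up to 50 µM, with and without LPS.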

RAW264.7 [5] = test: Cytotoxicity against mouse LPS-stimulated RAW264.7 cells assessed as effect on cell viability up to 50 uM after 24 hrs; type: cell-based; conditions: raw264.7, 24 h; in short: as §2
[6] = molecular target: Transcription factor p65 (Mus musculus) (UniProt Q04207); test: Inhibition of NF-kappaB p65 subunit nuclear translocation in LPS-induced mouse RAW264.7 cells pretreated for 1 hr before LPS challenge measured after 15 min or 1 hr post challenge by Western blot analysis
Sequence of Transcription factor p65 (Mus musculus) (Q04207 whole entry): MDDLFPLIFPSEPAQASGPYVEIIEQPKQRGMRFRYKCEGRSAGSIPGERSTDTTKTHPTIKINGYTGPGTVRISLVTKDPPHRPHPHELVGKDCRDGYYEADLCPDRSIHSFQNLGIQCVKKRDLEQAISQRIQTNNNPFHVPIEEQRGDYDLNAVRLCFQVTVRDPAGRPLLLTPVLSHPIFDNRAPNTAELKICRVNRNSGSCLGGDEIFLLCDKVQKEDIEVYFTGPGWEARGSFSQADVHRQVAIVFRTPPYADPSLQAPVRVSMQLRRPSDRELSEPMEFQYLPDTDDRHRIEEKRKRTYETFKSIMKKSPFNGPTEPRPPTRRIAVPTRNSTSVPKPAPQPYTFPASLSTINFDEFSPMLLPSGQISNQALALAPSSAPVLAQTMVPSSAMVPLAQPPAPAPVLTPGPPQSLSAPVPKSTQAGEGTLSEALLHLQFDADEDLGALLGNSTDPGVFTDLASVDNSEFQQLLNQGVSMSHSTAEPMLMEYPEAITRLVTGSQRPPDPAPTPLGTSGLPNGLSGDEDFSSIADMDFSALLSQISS

[7] = tested on: Peritoneal macrophage cell; test: Antiinflammatory activity against thioglycolate-stimulated C57BL/6 mouse peritoneal macrophages assessed as inhibition of LPS-induced PGE2 production by EIA; type: functional, cell-based
RAW264.7 [8] = test: Inhibition of NF-kappaB in mouse RAW264.7 cells assessed as inhibition of LPS-induced expression of COX2 preincubated 1 hr before LPS challenge measured after 24 hrs by Western blot analysis; type: cell-based
In short: (§3)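 1 h pretreatment at 6.25, 12.5 or 25 μM, then LPS 1 μg/ml for 24 h. Controls had neither LPS nor compound. 30 μg total protein run on SDS–PAGE, blotted to nitrocellulose, probed with iNOS- and COX-2-specific antibodies. Blots representative of three experiments.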

RAW264.7 [9] = test: Inhibition of NF-kappaB in mouse RAW264.7 cells assessed as suppression of LPS-induced iNOS mRNA level at 6.25 to 25 uM after 4 hrs by quantitative RT-PCR analysis; type: cell-based
In short: (§4)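 Total RNA taken from cells exposed to LPS 1 μg/ml with or without 6.25, 12.5 or 25 μM compound for 4 h. Steady-state iNOS and COX-2 mRNA measured by qRT-PCR and expressed as a ratio to β-actin. Means ± SDs, n=3 independent experiments. ANOVA with Dunnett's test.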

RAW264.7 [10] = test: Inhibition of NF-kappaB activation in mouse LPS-stimulated RAW264.7 cells co-transfected with pNF-KappaB-luc reporter and pRL-TK-luc pretreated for 1 hr before LPS challenge measured after 1 hr post challenge by luciferase assay; type: cell-based
In short: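 Cells co-transfected with pNF-κB-luc and pRL-TK-luc, pretreated 1 h with 6.25, 12.5 or 25 μM, then given LPS 1 μg/ml for another 1 h. Luciferase activity measured by luminometer. Three independent experiments.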

RAW264.7 [11] = test: Inhibition of NF-kappaB in mouse RAW264.7 cells co-transfected with pCOX-2-luc reporter with pRL-TK-luc assessed as inhibition of LPS-induced COX2 expression pretreated for 1 hr before LPS challenge by luciferase assay; type: cell-based
In short: (§5)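 Cells transiently co-transfected with the piNOS-luc or pCOX-2-luc reporter plus pRL-TK-luc, then pretreated 1 h with 6.25, 12.5 or 25 μM before LPS. Luciferase activity read on a luminometer. Means ± SDs of three independent experiments.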

RAW264.7 [12] = test: Inhibition of NF-kappaB activation in LPS-stimulated mouse RAW264.7 cells assessed as blockage of IkappaBalpha degradation pretreated at 6.25 to 25 uM for 1 hr before LPS challenge measured after 15 to 60 mins post challenge by Western blotting; type: cell-based
In short: (§6)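 Pretreatment 1 h at 6.25, 12.5 or 25 μM, then LPS 1 μg/ml for 15 min or 1 h. Cytosolic extracts immunoblotted for phospho-IκBα and IκBα, with β-actin as loading control. Blots representative of three experiments.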

RAW264.7 [13] = test: Inhibition of NF-kappaB in mouse RAW264.7 cells assessed as suppression of LPS-induced COX2 mRNA level at 6.25 to 25 uM after 4 hrs by quantitative RT-PCR analysis; type: cell-based; in short: as §4
[14] = tested on: Peritoneal macrophage cell; test: Antiinflammatory activity against thioglycolate-stimulated C57BL/6 mouse peritoneal macrophages assessed as inhibition of LPS-induced NO production preincubated for 1 hr before LPS challenge measured after 24 hrs by Griess method; type: functional, cell-based
In short: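 Peritoneal macrophages harvested from thioglycolate-injected C57BL/6 mice. Test agent 6.25, 12.5 or 25 μM added 1 h before LPS 1 μg/ml, with 24 h incubation. NO in the medium measured by Griess assay. Three independent experiments, means ± SDs.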

RAW264.7 [15] = test: Inhibition of NF-kappaB in mouse RAW264.7 cells assessed as reduction of LPS-induced TNFalpha release at 6.25 to 25 uM pretreated for 1 hr before LPS challenge and measured after 24 hrs post LPS challenge by EIA; type: cell-based
In short: (§7)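 Compound at 6.25, 12.5 or 25 μM given 1 h ahead of LPS 1 μg/ml, then 24 h incubation. TNF-α, IL-6 and IL-1β in culture medium quantified by EIA kits. Means ± SDs of three independent experiments.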

RAW264.7 [16] = test: Inhibition of NF-kappaB in mouse RAW264.7 cells assessed as reduction of LPS-induced TNFalpha mRNA expression at 6.25 to 25 uM after 4 hrs by quantitative RT-PCR analysis; type: cell-based
In short: (§8)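 RNA prepared after 4 h of LPS 1 μg/ml stimulation with or without 6.25–25 μM compound. TNF-α, IL-6 and IL-1β transcripts quantified by qRT-PCR and normalised to β-actin. Three independent experiments.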

RAW264.7 [17] = test: Antiinflammatory activity against mouse RAW264.7 cells assessed as inhibition of LPS-induced PGE2 production by EIA; type: functional, cell-based
RAW264.7 [18] = test: Inhibition of NF-kappaB in mouse RAW264.7 cells assessed as reduction of LPS-induced IL1beta mRNA expression at 6.25 to 25 uM after 4 hrs by quantitative RT-PCR analysis; type: cell-based; in short: as §8
RAW264.7 [19] = test: Inhibition of NF-kappaB in mouse RAW264.7 cells assessed as reduction of LPS-induced IL1beta release at 6.25 to 25 uM pretreated for 1 hr before LPS challenge and measured after 24 hrs post LPS challenge by EIA; type: cell-based; in short: as §7
RAW264.7 [20] = test: Inhibition of NF-kappaB in mouse RAW264.7 cells assessed as reduction of LPS-induced IL6 release at 6.25 to 25 uM pretreated for 1 hr before LPS challenge and measured after 24 hrs post LPS challenge by EIA; type: cell-based; in short: as §7
RAW264.7 [21] = test: Inhibition of NF-kappaB in mouse RAW264.7 cells assessed as reduction of LPS-induced IL6 mRNA expression at 6.25 to 25 uM after 4 hrs by quantitative RT-PCR analysis; type: cell-based; in short: as §8
RAW264.7 [22] = test: Antiinflammatory activity against mouse RAW264.7 cells assessed as inhibition of LPS-induced NO production preincubated for 1 hr before LPS challenge measured after 24 hrs by Griess method; type: functional, cell-based; in short: as §1
RAW264.7 [23] = test: Inhibition of NF-kappaB in mouse RAW264.7 cells assessed as inhibition of LPS-induced iNOS expression preincubated 1 hr before LPS challenge measured after 24 hrs by Western blot analysis; type: cell-based; in short: as §3
RAW264.7 [24] = test: Inhibition of NF-kappaB in mouse RAW264.7 cells co-transfected with piNOS-luc reporter with pRL-TK-luc assessed as inhibition of LPS-induced iNOS expression pretreated for 1 hr before LPS challenge by luciferase assay; type: cell-based; in short: as §5
RAW264.7 [25] = test: Inhibition of NF-kappaB activation in LPS-stimulated mouse RAW264.7 cells assessed as blockage of IkappaBalpha phosphorylation pretreated at 6.25 to 25 uM for 1 hr before LPS challenge measured after 15 to 60 mins post challenge by Western blotting; type: cell-based; in short: as §6
RAW264.7 [26] = test: Antiinflammatory activity against mouse RAW264.7 cells assessed as inhibition of LPS-induced NO production at <16.73 uM preincubated for 1 hr before LPS challenge measured after 24 hrs by Griess method; type: functional, cell-based

O=c1cc(-c2ccccc2)oc2cc(O)c(O)c(O)c12 [BAICALEIN]
inhibition at 25 µM (RAW264.7 [1]): 60.9% | inhibition at 25 µM (RAW264.7 [2]): 11.1% | IC50 (RAW264.7 [3]): > 100 µM

COc1cc2oc(-c3ccc(N)cc3)cc(=O)c2c(OC)c1OC
Activity (RAW264.7 [4]): Non-toxic | inhibition at 25 µM (RAW264.7 [1]): 69.5% | inhibition at 25 µM (RAW264.7 [2]): 23.1% | Activity (RAW264.7 [5]): Non-toxic | IC50 (RAW264.7 [3]): > 100 µM

COc1cc2oc(-c3ccc(Br)cc3)cc(=O)c2c(OC)c1OC
inhibition [6]: Dose-dependent effect | inhibition [7]: Dose-dependent effect | inhibition (RAW264.7 [8]): Dose-dependent effect | inhibition (RAW264.7 [9]): Active | Activity (RAW264.7 [4]): Non-toxic | inhibition at 25 µM (RAW264.7 [1]): 89.6% | inhibition at 25 µM (RAW264.7 [2]): 89.6% | inhibition (RAW264.7 [10]): Dose-dependent effect | inhibition (RAW264.7 [11]): Dose-dependent effect | inhibition (RAW264.7 [12]): Active | inhibition (RAW264.7 [13]): Active | inhibition [14]: Dose-dependent effect | inhibition (RAW264.7 [15]): Active | inhibition (RAW264.7 [16]): Active | IC50 (RAW264.7 [17]): 11 µM | inhibition (RAW264.7 [17]): Dose-dependent effect | inhibition (RAW264.7 [18]): Active | inhibition (RAW264.7 [19]): Active | inhibition (RAW264.7 [20]): Active | Activity (RAW264.7 [5]): Non-toxic | inhibition (RAW264.7 [21]): Active | IC50 (RAW264.7 [22]): 14.2 µM | inhibition (RAW264.7 [22]): Dose-dependent effect | inhibition (RAW264.7 [23]): Dose-dependent effect | IC50 (RAW264.7 [3]): 69.9 µM | inhibition (RAW264.7 [24]): Dose-dependent effect | inhibition (RAW264.7 [25]): Active

O=c1cc(-c2ccc(Br)cc2)oc2cc(O)c(O)c(O)c12
Activity (RAW264.7 [4]): Non-toxic | inhibition at 25 µM (RAW264.7 [1]): 29.9% | inhibition at 25 µM (RAW264.7 [2]): 27% | Activity (RAW264.7 [5]): Non-toxic | IC50 (RAW264.7 [3]): 57.1 µM

O=c1cc(-c2ccc([N+](=O)[O-])cc2)oc2cc(O)c(O)c(O)c12
Activity (RAW264.7 [4]): Non-toxic | inhibition at 25 µM (RAW264.7 [1]): 29.9% | inhibition at 25 µM (RAW264.7 [2]): 7.65% | Activity (RAW264.7 [5]): Non-toxic | IC50 (RAW264.7 [3]): > 100 µM

Nc1ccc(-c2cc(=O)c3c(O)c(O)c(O)cc3o2)cc1
Activity (RAW264.7 [4]): Non-toxic | inhibition at 25 µM (RAW264.7 [1]): 83.1% | inhibition at 25 µM (RAW264.7 [2]): 6.98% | Activity (RAW264.7 [5]): Non-toxic | IC50 (RAW264.7 [3]): 94.1 µM

COc1cc2oc(-c3ccccc3)cc(=O)c2c(OC)c1OC [BAICALEIN TRIMETHYL ETHER]
Activity (RAW264.7 [4]): Non-toxic | inhibition at 25 µM (RAW264.7 [1]): 42.2% | inhibition at 25 µM (RAW264.7 [2]): 12.1% | Activity (RAW264.7 [5]): Non-toxic | IC50 (RAW264.7 [3]): > 100 µM

COc1cc2oc(-c3ccc([N+](=O)[O-])cc3)cc(=O)c2c(OC)c1OC
Activity (RAW264.7 [4]): Non-toxic | inhibition at 25 µM (RAW264.7 [1]): 84.4% | inhibition at 25 µM (RAW264.7 [2]): 17.4% | Activity (RAW264.7 [5]): Non-toxic | IC50 (RAW264.7 [3]): > 100 µM

COc1c(O)cc2oc(-c3ccccc3)cc(=O)c2c1O [OROXYLIN A]
inhibition at 25 µM (RAW264.7 [2]): 12.4% | Activity (RAW264.7 [26]): inactive | IC50 (RAW264.7 [3]): 16.7 µM
